Source: ChEMBL document CHEMBL2346613, “Synthesis of indazole based diarylurea derivatives and their antiproliferative activity against tumor cell lines” (Bioorg Med Chem Lett, 2013)

Assays:
HepG2 = experiment: Cytotoxicity against human HepG2 cells after 72 hrs by MTT assay; type: functional, cell-based; details: HepG2, 72 h
How it was run: (§1)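 Cells were kept in RPMI-1640 or DMEM with 10% heat-inactivated FBS, penicillin–streptomycin, 2 mM glutamine and 10 mM HEPES at 37 °C, 5% CO2. They were trypsinized, seeded at 3 × 10³ per well and allowed 24 h before exposure to a range of concentrations for 72 h. MTT (5 mg/mL stock) was added for 4 h, absorbance read at 570 nm, and IC50 calculated.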

NCI-H460 = experiment: Cytotoxicity against human NCI-H460 cells after 72 hrs by MTT assay; type: functional, cell-based; details: NCI-H460, 72 h; how it was run: as §1
MDA-MB-231 = experiment: Cytotoxicity against human MDA-MB-231 cells after 72 hrs by MTT assay; type: functional, cell-based; details: MDA-MB-231, 72 h; how it was run: as §1
Bel-7402 = experiment: Cytotoxicity against human Bel7402 cells after 72 hrs by MTT assay; type: functional, cell-based; details: Bel-7402, 72 h; how it was run: as §1
OS-RC-2 = experiment: Cytotoxicity against human OS-RC2 cells after 72 hrs by MTT assay; type: functional, cell-based; details: OS-RC-2, 72 h; how it was run: as §1
A549 = experiment: Cytotoxicity against human A549 cells after 72 hrs by MTT assay; type: functional, cell-based; details: A549, 72 h; how it was run: as §1
SGC-7901 = experiment: Cytotoxicity against human SGC7901 cells after 72 hrs by MTT assay; type: functional, cell-based; details: SGC-7901, 72 h; how it was run: as §1
HT-29 = experiment: Cytotoxicity against human HT-29 cells after 72 hrs by MTT assay; type: functional, cell-based; details: HT-29, 72 h; how it was run: as §1
LoVo = experiment: Cytotoxicity against human LoVo cells after 72 hrs by MTT assay; type: functional, cell-based; how it was run: as §1
Mus musculus [1] = experiment: Acute toxicity against mouse at 2000 mg/kg, po administered as single dose; type: organism-based; design: dose 2000 mg/kg, route oral; details: in vivo
How it was run: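 Mice received one oral dose, and the read-out was any sign of toxicity. The highest dose given without signs was recorded as the tolerated single oral dose.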

Mus musculus [2] = experiment: Toxicity against mouse at 1460 mg/kg, po administered as single dose; type: organism-based; design: dose 1460 mg/kg, route oral; details: in vivo
How it was run: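 Acute toxicity was tested in mice by a single oral dose, with doses up to 2000 mg/kg. Animals were watched for any sign of toxicity.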

| SMILES | IC50 (HepG2) | IC50 (NCI-H460) | IC50 (MDA-MB-231) | IC50 (Bel-7402) | IC50 (OS-RC-2) | IC50 (A549) | IC50 (SGC-7901) | IC50 (HT-29) | IC50 (LoVo) | Activity (Mus musculus [1]) | Activity (Mus musculus [2]) |
| --- | --- | --- | --- | --- | --- | --- | --- | --- | --- | --- | --- |
| O=C(Nc1ccc(-n2ncc3c(Br)cccc32)cc1)Nc1ccc(Cl)c(C(F)(F)F)c1 | 2.5 µM | 1.3 µM | 7.7 µM | 1.3 µM | 9.9 µM | 2.3 µM | 16.6 µM | 4 µM | 1.7 µM |  |  |
| O=C(Nc1ccc(-n2ncc3c(C(F)(F)F)cccc32)cc1)Nc1ccc(Cl)c(C(F)(F)F)c1 | 8 µM | 1.6 µM | 2 µM | 16 µM | > 32 µM | 3 µM | > 32 µM | 2.9 µM | 3 µM | Non-toxic |  |
| O=C(Nc1ccc(-n2ncc3ccncc32)cc1)Nc1ccc(Cl)c(C(F)(F)F)c1 | 16 µM | 4.8 µM | > 32 µM | 4 µM | > 32 µM | 10.6 µM | > 32 µM | 29.5 µM | 7.1 µM |  |  |
| CNc1cccc2c1cnn2-c1ccc(NC(=O)Nc2ccc(Cl)c(C(F)(F)F)c2)cc1 | 3 µM | 2.6 µM | 3.6 µM | 5 µM | 10.6 µM | 4.9 µM | 6.9 µM | 5.9 µM | 6.3 µM |  |  |
| O=C(Nc1ccc(-n2ncc3ccccc32)cc1)Nc1ccc(Cl)c(C(F)(F)F)c1 | 8 µM | 5.5 µM | 5 µM | 10.6 µM | 32 µM | 9.9 µM | > 32 µM | 18.2 µM | 8.7 µM |  |  |
| COc1cccc2c1cnn2-c1ccc(NC(=O)Nc2ccc(Cl)c(C(F)(F)F)c2)cc1 | 4 µM | 2.2 µM | 1.2 µM | 2.9 µM | 28.8 µM | 3.7 µM | 29.8 µM | > 32 µM | > 32 µM |  |  |
| Cc1cccc2c1cnn2-c1ccc(NC(=O)Nc2ccc(Cl)c(C(F)(F)F)c2)cc1 | 4 µM | 2.5 µM | 2.3 µM | 6.7 µM | 32 µM | 5.5 µM | 14.2 µM | 32 µM | 3.9 µM |  |  |
| CNC(=O)c1cc(Oc2ccc(NC(=O)Nc3ccc(Cl)c(C(F)(F)F)c3)cc2)ccn1 [SORAFENIB] | 4 µM | 3.9 µM | 2 µM | 5.8 µM | 16 µM | 4 µM | 6.9 µM | 4 µM | 3.3 µM |  | Non-toxic |
| O=C(Nc1ccc(-n2ncc3c(F)cccc32)cc1)Nc1ccc(Cl)c(C(F)(F)F)c1 | 29.5 µM | 3.4 µM | 3.1 µM | 16 µM | 32 µM | 3.8 µM | 32 µM | 8.2 µM | 9.8 µM |  |  |
| O=C(Nc1ccc(-n2ncc3cccnc32)cc1)Nc1ccc(Cl)c(C(F)(F)F)c1 | > 32 µM | 16.6 µM | > 32 µM | 20.9 µM | > 32 µM | > 32 µM | > 32 µM | > 32 µM | 32 µM |  |  |
| O=C(Nc1ccc(-n2ncc3c(Cl)cccc32)cc1)Nc1ccc(Cl)c(C(F)(F)F)c1 | 1.9 µM | 1.3 µM | 1.6 µM | 2 µM | 3.1 µM | 3.1 µM | 4.6 µM | 4.6 µM | 3.6 µM | Non-toxic |  |
| O=C(Nc1ccc(-n2ncc3c(C(F)(F)F)cccc32)cc1)Nc1ccc(C(F)(F)F)cc1 | 1 µM | 0.8 µM | 2 µM | 1 µM | 4 µM | 0.8 µM | 4 µM | 3.3 µM | 2.2 µM | Non-toxic |  |
| O=C(Nc1ccc(-n2ncc3c(Cl)cccc32)cc1)Nc1ccc(C(F)(F)F)cc1 | 6.7 µM | 6.8 µM | 2.7 µM | 8 µM | 4.6 µM | 6 µM | 6 µM | 1 µM | 5.1 µM |  |  |
| O=C(Nc1ccc(-n2ncc3cnccc32)cc1)Nc1ccc(Cl)c(C(F)(F)F)c1 | 4 µM | 1.4 µM | 16 µM | 2.7 µM | > 32 µM | 3.4 µM | 22.6 µM | 10.5 µM | 8 µM |  |  |
